PMC4065498 (Chemical research in toxicology, 2010)
Where “and” joins values, the source holds several entries; their conditions need not be identical. Identical values can stand only once. Entries after “also recorded” stand apart in the source; their conditions may differ.

Experiments:
[1] = biological target: T1, recombinant human CES2 (Homo sapiens, UniProt O00748); assay: Hydrolysis of 2AG and PG-Gs by recombinant CES2; format: biochemical; details: for kcat / Km: human CES2, average ± SE of 2-4 independent experiments
T1 sequence (O00748 27-559): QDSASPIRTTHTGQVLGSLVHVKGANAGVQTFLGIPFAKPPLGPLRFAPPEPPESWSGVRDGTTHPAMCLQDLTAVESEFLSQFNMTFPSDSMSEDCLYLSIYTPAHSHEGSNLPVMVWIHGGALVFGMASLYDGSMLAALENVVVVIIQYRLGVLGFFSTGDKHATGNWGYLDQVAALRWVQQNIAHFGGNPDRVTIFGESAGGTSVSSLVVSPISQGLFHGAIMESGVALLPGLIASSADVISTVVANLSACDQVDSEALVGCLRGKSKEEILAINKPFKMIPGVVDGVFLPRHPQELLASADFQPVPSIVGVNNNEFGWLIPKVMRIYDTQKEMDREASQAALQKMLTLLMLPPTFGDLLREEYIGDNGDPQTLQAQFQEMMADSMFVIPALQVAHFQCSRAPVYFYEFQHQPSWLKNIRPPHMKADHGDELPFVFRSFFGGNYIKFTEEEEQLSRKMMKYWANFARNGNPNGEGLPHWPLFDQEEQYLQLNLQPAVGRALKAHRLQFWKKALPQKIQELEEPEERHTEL

[2] = tested on: lipid glyceryl ester hydrolase activities of THP1 monocyte lysates
[3] = tested on: CES1-depleted THP1 monocyte lysates; assay: PG-G and 2AG hydrolysis by CES1-immunodepleted THP1 monocyte lysates; format: biochemical, human; details: 25 μM PG-G or 10 μM 2AG, 30 min; versus preimmune IgG control
How it was run: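 THP1 monocyte lysate was solubilised in 50 mM Tris-HCl (pH 7.4) with 0.5% w/v Brij (1 h, 4°C). It was then incubated overnight with anti-CES1 or preimmune IgG plus protein A-agarose, and depletion was checked by western blot. Substrate (25 μM PG-G or 10 μM 2AG) in the same buffer was preheated 5 min at 37°C, then started with 10-30 μg supernatant lysate; 2AG ran 30 min. Reactions were run in duplicate or triplicate across ≥2 IP experiments, compared by Student's t-test.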

[4] = biological target: T2, recombinant human CES1 (Homo sapiens, UniProt P23141); assay: Hydrolysis of 2AG and PG-Gs by recombinant CES1; format: biochemical; details: for kcat / Km: human CES1, average ± SE of 2-4 independent experiments
T2 sequence (P23141 18-567): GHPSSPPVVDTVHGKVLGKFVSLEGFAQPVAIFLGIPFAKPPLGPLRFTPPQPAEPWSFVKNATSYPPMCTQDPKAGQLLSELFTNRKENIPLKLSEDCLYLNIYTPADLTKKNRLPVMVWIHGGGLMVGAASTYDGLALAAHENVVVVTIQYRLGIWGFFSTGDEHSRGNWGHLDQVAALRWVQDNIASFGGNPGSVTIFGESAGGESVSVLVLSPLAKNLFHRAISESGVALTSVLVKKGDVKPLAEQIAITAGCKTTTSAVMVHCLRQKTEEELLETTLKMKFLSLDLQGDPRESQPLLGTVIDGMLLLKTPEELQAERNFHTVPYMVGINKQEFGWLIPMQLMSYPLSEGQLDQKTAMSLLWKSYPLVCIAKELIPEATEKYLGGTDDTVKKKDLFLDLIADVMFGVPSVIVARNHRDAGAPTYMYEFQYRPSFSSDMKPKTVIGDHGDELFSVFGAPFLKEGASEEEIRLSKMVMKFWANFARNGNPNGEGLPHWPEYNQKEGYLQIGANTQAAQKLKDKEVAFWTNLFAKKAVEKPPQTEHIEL

[5] = biological target: T2, recombinant human CES1; assay: Recombinant human CES1 activity using pNPV as substrate; format: biochemical; details: data not shown
[6] = biological target: T3, native CES1 in THP1 lysates (Homo sapiens, UniProt P23141); assay: Activity-based protein profiling with FP-biotin in THP1 lysate: CES1; format: biochemical
T3 sequence (P23141 18-567): T2 sequence (P23141 18-567)
How it was run: (§1)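 THP1 monocyte lysate (1 mg/ml protein in 50 mM Tris-HCl, pH 7.4) was labelled with 2 μM FP-biotin for 1 h at room temperature. Irreversible inhibitors were preincubated for 30 min (37°C) before the probe. For the reversible inhibitor, lysate received inhibitor, then 0.2 μM FP-biotin for 7.5 min, short of full labelling. Reactions were stopped in reducing SDS loading buffer (95°C, 5 min), run on SDS-PAGE and blotted with avidin-HRP.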

[7] = tested on: 31-32kDa enzyme in THP1 lysates; assay: Activity-based protein profiling with FP-biotin in THP1 lysate: 31-32kDa enzyme; format: biochemical, human
How it was run: as §1

[8] = biological target: T2, recombinant human CES1; assay: Off-target test: 2AG hydrolysis by recombinant human CES1 with NAM; format: biochemical; details: NAM 50 μM, 2AG 25 μM, 10 min pre-incubation
[9] = tested on: THP1 macrophages; assay: In situ formation of PG-Gs by LPS-primed THP1 macrophages given exogenous 2AG; format: cell-based, human
[10] = tested on: THP1 macrophages; assay: PG-G and 2AG levels in LPS-primed THP1 macrophages stimulated with ionomycin; format: cell-based, human; details: oxon 1 μM, ionomycin 5 μM
[11] = tested on: intact THP1 monocytes; format: cell-based, human; details: PO 1 μM, 30 min; substrate 25 μM, 60 min
[12] = tested on: THP1 foam cells; assay: Endogenous 2AG produced by cholesterol-loaded THP1 macrophages; format: cell-based, human; details: 24 h
[13] = biological target: T4, recombinant human MAGL (Homo sapiens, UniProt Q99685); assay: Off-target test: 2AG hydrolysis by recombinant human MAGL with S-3030; format: biochemical; details: S-3030 50 μM, 2AG 25 μM, 10 min pre-incubation
T4 sequence (Q99685 1-303): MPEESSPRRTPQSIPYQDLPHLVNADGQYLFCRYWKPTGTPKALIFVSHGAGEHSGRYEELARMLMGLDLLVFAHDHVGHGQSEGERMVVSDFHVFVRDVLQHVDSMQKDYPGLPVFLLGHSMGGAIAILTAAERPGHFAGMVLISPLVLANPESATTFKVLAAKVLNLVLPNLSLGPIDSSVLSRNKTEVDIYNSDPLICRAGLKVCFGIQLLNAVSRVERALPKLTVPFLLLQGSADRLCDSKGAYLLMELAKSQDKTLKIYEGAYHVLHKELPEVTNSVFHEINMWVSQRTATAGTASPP

[14] = biological target: T4, recombinant human MAGL; format: biochemical; details: substrate 25 μM, 15 min, recombinant human enzymes
How it was run: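 Purified recombinant human enzymes were compared; CES1 was expressed in baculovirus-infected Spodoptera frugiperda cells.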

[15] = substrate: CCCCC/C=C\C/C=C\C/C=C\C/C=C\CCCC(=O)OC(CO)CO; assay: Hydrolysis of 2AG and PG-Gs by recombinant CES2; format: biochemical; details: other: human CES2; average ± SE of 2-4 independent experiments; pH 7.4; 37.0 °C
[16] = substrate: CCCCC/C=C\C/C=C\C/C=C\C/C=C\CCCC(=O)OC(CO)CO; assay: Hydrolysis of 2AG and PG-Gs by recombinant CES1; format: biochemical; details: other: human CES1; average ± SE of 2-4 independent experiments; pH 7.4; 37.0 °C
[17] = 1 μM PO 30 min prior to 10 μM 2AG, LPS-pretreated THP1 macrophages
[18] = maximal inhibition using 100 μM S-3030

With CCCCC/C=C\C/C=C\C/C=C\C/C=C\CCCC(=O)OC(CO)CO [2AG, 2-arachidonoylglycerol] the kcat [1] was 43 min⁻¹, the “control THP1 lysate hydrolysis activity” value ([2]; 25 μM substrate, no inhibitor) was 2.5 nmol product/min/mg protein and the “reduction of hydrolysis activity of CES1-depleted lysate” value (“reduction … of CES1-depleted lysate” below) [3] was 64%. It also gave a kcat [4] of 59 min⁻¹.

In the case of CCCCC/C=C\C/C=C\C/C=C\C/C=C\CCCC(=O)NCCO [AEA, arachidonoyl ethanolamide], the “hydrolysis of AEA by recombinant CES2” value ([1]; amide-containing substrate) is reported as “neither enzyme could hydrolyze” and the “hydrolysis of AEA by recombinant CES1” value ([4]; amide-containing substrate) is reported as “neither enzyme could hydrolyze”.

For O=C(Oc1ccc([N+](=O)[O-])cc1)N1CCC(C(O)(c2ccc3c(c2)OCO3)c2ccc3c(c2)OCO3)CC1 [JZL184], the “reduction of PGF2α-G hydrolytic activity in THP1 monocyte lysate” value ([2]; maximal reduction by JZL184) was 80%, the “inhibition of recombinant human CES1 activity using pNPV as substrate” value [5] was “potently inhibit” and the “inhibition of CES1 in THP1 cell lysate (FP-biotin activity blot)” value ([6]; JZL184 as low as 0.1 μM) was “completely inhibit”. For the same molecule, the “inhibition of the 31-32kDa enzyme (FP-biotin activity probe)” value ([7]; concentrations as high as 100 μM, 30 min) was “not inhibited”.

With CCCCC/C=C\C/C=C\C/C=C\C/C=C\CCCC(=O)N1C(=O)C=CC1=O [NAM, N-arachidonoyl maleimide] the “inhibition of recombinant CES1 activity toward 2AG” value [8] was “inhibits”.

With CCOP(=O)(OCC)Oc1ccc([N+](=O)[O-])cc1 [PO, paraoxon] the “increase in PGE2-G levels” value [9, 17] was 2 fold, the “increase in PGF2α-G levels” value [9, 17] was 4 fold and the “inhibition of PGE2-G hydrolysis activity in THP1 cell lysate” value ([2]; oxon 1 μM) was “near complete inhibition”. The “inhibition of hydrolysis of exogenous 2AG in THP1 lysate” value ([2]; oxon 1 μM, 2AG 10 μM) was 35%, the “inhibition of 2AG hydrolysis activity in THP1 lysate” value ([2]; oxon 10 μM) was “did not further enhance inhibition” and the “knock down of 2AG hydrolysis activity in THP1 monocyte lysate” value ([2]; oxon 500 μM) was 55%. The “PGF2α-G, PGE2-G, and 2AG levels compared to vehicle-treated cells following ionomycin stimulation” value [10] was “did not significantly elevate”, the “inhibition of hydrolysis of exogenous 2AG, PGE2-G, or PGF2α-G by intact THP1 monocytes” value [11] was ~ 50% and the “amount of 2AG in culture medium relative to control group” value ([12]; oxon 1 μM) was 3.1 fold. The “amount of 2AG in culture medium relative to control group” value ([12]; oxon 10 μM) was 3.5 fold.

In the case of O=C1C(=O)c2sccc2-c2ccsc21 [S-3030, thieno[3,2-e][1]benzothiophene-4,5-dione], the “inhibition of recombinant human MAGL activity” value [13] is reported as “did not inhibit; also recorded: does not inhibit”, the “inhibition of 2AG hydrolysis in THP1 monocyte lysate” value [2, 18] is reported as 55% and 50% and the “inhibition of PGE2-G hydrolysis in THP1 monocyte lysate” value [2, 18] is reported as 97% and > 95%. For the same molecule, the “inhibition of PGF2α-G hydrolysis in THP1 monocyte lysate” value [2, 18] was 80%, the IC50 [6] was ~23 µM and the “inhibition of the 31-32kDa enzyme (FP-biotin band intensity)” value ([7]; S-3030 0-100 μM, FP-biotin 0.2 μM, 7.5 min) was “not reduced”.

In the case of CN(Cc1cccc(-c2ccncc2)c1)C(=O)Oc1ccc(-c2ccc(C(N)=O)cc2)cc1 [WWL70], the “inhibition of 2AG hydrolytic activity in THP1 cell lysate” value ([2]; specific ABHD6 inhibitor) is reported as “did not inhibit; also recorded: does not inhibit”.

In the case of COc1ccc2c(c1)c(CC(=O)O)c(C)n2C(=O)c1ccc(Cl)cc1 [indomethacin], the “formation of PG-Gs by THP1 macrophages” value ([9]; indomethacin 3 μM added along with CPO prior to 2AG) is reported as “blocked formation of PG-Gs”.

With “prostaglandin E2 glyceryl ester [PGE2-G]” the Km [1] was 705 ± 380 µM, the kcat [1] was 150 ± 81 min⁻¹ and the “reduction … of CES1-depleted lysate” value [3] was 80%. The “hydrolysis rate by MAGL relative to CES1” value [14] was 2 fold, the Km [4] was 250 ± 60 µM and the kcat [4] was 90 ± 16^b min^−1.

With “prostaglandin F2α glyceryl ester [PGF2α-G]” the “hydrolysis relative to PGE2-G using CES2 (judged by kcat/Km)” value [1] was 6.5 fold, the “hydrolysis by CES2 relative to CES1” value ([1]; Table 1) was “three times faster” and the Km [1] was 35 ± 4.1 µM. For the same molecule, the kcat [1] was 49 ± 5.4^a min^−1, the “reduction … of CES1-depleted lysate” value [3] was 50% and the “hydrolysis rate by MAGL relative to CES1” value [14] was 4 fold. The Km [4] was 93 ± 43 µM and the kcat [4] was 29 ± 3.5^a,b min^−1.

B1: recombinant human CES2 (Homo sapiens) (protein)
chain: T1 sequence (O00748 27-559)
For B1, the Km [15] was 46 ± 13 µM and the kcat [15] was 0.717 ± 0.0667 s⁻¹.

B2: recombinant human CES1 (Homo sapiens) (protein)
chain: T2 sequence (P23141 18-567)
For B2, the Km [16] was 49 ± 11 µM and the kcat [16] was 0.983 ± 0.0667 s⁻¹.
